Assay results taken from ChEMBL document CHEMBL1157295, “Polyacylated oligosaccharides from medicinal Mexican morning glory species as antibacterials and inhibitors of multidrug resistance in Staphylococcus aureus” (2006).
In brackets after ≈: the same amount, converted by molar mass.

Key:
Type in all cases: functional
Staphylococcus aureus [1] = assay: Antimicrobial activity against epidemic methicillin-resistant Staphylococcus aureus 15 by standard microdilution method
Outline: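 Broth microdilution following NCCLS guidelines, at least in duplicate, against EMRSA-15 (mecA) precultured on nutrient agar. Medium was cation-adjusted Mueller-Hinton broth with 20 mg/L Ca2+ and 10 mg/L Mg2+. Inoculum was 5 × 10^5 cfu in 0.9% saline, set against a McFarland standard. Compounds were dissolved in DMSO (final ≤3.125% v/v) and tested at 1–512 µg/mL in 2-fold series. MIC was the lowest concentration with no visible growth.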

Staphylococcus aureus [2] = assay: Antimicrobial activity against Staphylococcus aureus ATCC 6538
[3] = system: Mycobacterium tuberculosis; assay: Antimicrobial activity against Mycobacterium tuberculosis
Staphylococcus aureus [4] = assay: Antimicrobial activity against TetK multidrug efflux pump possessing Staphylococcus aureus XU-212 by standard microdilution method
Outline: (§1)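 Broth microdilution per NCCLS guidelines, at least in duplicate, in cation-adjusted Mueller-Hinton broth (20 mg/L Ca2+, 10 mg/L Mg2+). Strains were grown first on nutrient agar. Inoculum of 5 × 10^5 cfu was set in 0.9% saline against a McFarland standard. Compounds were dissolved in DMSO and given as 2-fold serial dilutions, final 1–512 µg/mL, with at most 3.125% v/v DMSO. MIC is the lowest concentration showing no visible growth.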

Staphylococcus aureus [5] = assay: Antimicrobial activity against Staphylococcus aureus ATCC 25923 by standard microdilution method; outline: as §1

Compound	MIC (Staphylococcus aureus [1])	MIC (Staphylococcus aureus [2])	MIC [3]	MIC (Staphylococcus aureus [4])	MIC (Staphylococcus aureus [5])
CCCCC[C@H]1CCCCCCCCCC(=O)O[C@H]2[C@H](O)[C@@H](CO)O[C@@H](O[C@H]3[C@H](O1)O[C@H](C)[C@H](O)[C@@H]3O)[C@@H]2O[C@@H]1O[C@@H](C)[C@H](OC(=O)[C@@H](C)CC)[C@@H](O[C@@H]2O[C@@H](C)[C@H](O)[C@@H](O)[C@H]2O)[C@H]1OC(=O)[C@@H](C)CC [TRICOLORIN A]	4 µg/mL (≈ 3.91 µM)	1 µg/mL (≈ 0.977 µM)	16 µg/mL (≈ 15.6 µM)	8 µg/mL (≈ 7.82 µM)	16 µg/mL (≈ 15.6 µM)
CCCCC[C@H]1CCCCCCCCCC(=O)OC[C@H]2O[C@@H](O[C@H]3[C@H](O1)O[C@H](C)[C@H](O)[C@@H]3O)[C@H](O[C@@H]1O[C@@H](C)[C@H](OC(=O)[C@@H](C)CC)[C@@H](O[C@@H]3O[C@@H](C)[C@H](O)[C@@H](O)[C@H]3O)[C@H]1OC(=O)[C@@H](C)CC)[C@@H](O)[C@@H]2O [TRICOLORIN D]	32 µg/mL (≈ 31.3 µM)	1 µg/mL (≈ 0.977 µM)	16 µg/mL (≈ 15.6 µM)	32 µg/mL (≈ 31.3 µM)	16 µg/mL (≈ 15.6 µM)
CCCCC[C@H]1CCCCCCCCCC(=O)O[C@H]2[C@H](O)[C@@H](CO)O[C@@H](O[C@H]3[C@H](O1)O[C@H](C)[C@H](O)[C@@H]3O)[C@@H]2O[C@@H]1O[C@@H](C)[C@H](OC(=O)[C@H](C)[C@@H](C)O)[C@@H](O[C@@H]2O[C@@H](C)[C@H](O)[C@@H](O)[C@H]2O)[C@H]1OC(=O)[C@@H](C)CC [TRICOLORIN C]	32 µg/mL (≈ 30.8 µM)	1 µg/mL (≈ 0.962 µM)	16 µg/mL (≈ 15.4 µM)	16 µg/mL (≈ 15.4 µM)	32 µg/mL (≈ 30.8 µM)
CCCCC[C@H]1CCCCCCCCCC(=O)O[C@H]2[C@H](O)[C@@H](CO)O[C@@H](O[C@H]3[C@H](O1)O[C@H](C)[C@H](O)[C@@H]3O)[C@@H]2O[C@@H]1O[C@@H](C)[C@H](OC(=O)C(C)C)[C@@H](O[C@@H]2O[C@@H](C)[C@H](O)[C@@H](O)[C@H]2O)[C@H]1OC(=O)[C@@H](C)CC [TRICOLORIN B]	16 µg/mL (≈ 15.9 µM)	1 µg/mL (≈ 0.991 µM)	16 µg/mL (≈ 15.9 µM)	16 µg/mL (≈ 15.9 µM)	32 µg/mL (≈ 31.7 µM)
